The source made the active and inactive calls.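 The calls were made as follows, unless noted: active = growth inhibition above 25% in both replicates, a cutoff set 3 SD above the mean; inconclusive = above 25% in only one replicate; inactive = the rest.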

The first experiment can be described thus: growth suppression of yeast trafficking mutant, preliminary HTS, modulators of trafficking downstream of Golgi apparatus project, 1536-format plate, OD 615 nm (AID 637; in the data active = inhibition above about 30%). As to conditions: yeast transport mutant growth, absorbance 615 nm, 18 h; active compounds read high.
Turning to `COc1cccc(C2=NOC(C(=O)N3CCN(c4ccccc4)CC3)C2)c1OC` (stereo not given), the inhibition is 0% (inactive).
Take `O=C(Nc1ccc2c(c1)OCO2)c1ccc(CN2CCOCC2)cc1`: the inhibition was 7.1% (inactive).
Regarding `O=C(Cn1nc(Cc2ccncc2)c2ccccc2c1=O)N1CCc2ccccc2C1`, the inhibition was -3.77% (inactive).
In the case of `CCOCCCNC(=O)c1ccc2c(c1)N(Cc1ccccc1)C(=O)CS2=O` (stereo not given), the inhibition was -10.7% (inactive).
The same measure, in the same setting: to `CS(=O)(=O)Nc1ccccc1C(=O)O` belongs -5.17% (inactive); to `CCOC(=O)N1CCC(Nc2ncnc3c2cnn3-c2ccc(C)cc2C)CC1`, 1.5% (inactive); to `CC1(C)C(c2ccccc2)=NC(c2ccccc2)N1O` (stereo not given), -9% (inactive).
As for `O=C(CS(=O)(=O)Cc1ccccc1)Nc1nc2ccccc2s1`, the inhibition is 0.32% (inactive).
With `CCOC(=O)N1CCN(C(=O)COc2ccc(S(=O)(=O)NC(C)C)cc2)CC1`, the inhibition is 2.33% (inactive).
Same read-out and setting: the value for `COc1ccc(N2CCN(CCNC(=O)CCS(=O)(=O)c3cccc4nsnc34)CC2)cc1` was -0.16% (inactive); that for `COc1cccc(C2CC(=O)Nc3c2c(=O)n(C)c(=O)n3C)c1OC` (stereo not given) was -4.75% (inactive).
Turning to `CCN1C(=O)c2ccccc2S(=O)c2ccc(C(=O)NC3CC3)cc21` (stereo not given), the inhibition was 3.77% (inactive).
For `CCOC(=O)CCc1c(C)nc2cc(-c3ccc(F)cc3)[nH]n2c1=O`, the inhibition is -7.33% (inactive).
For `CCC(C)(C(=O)NC1CCCC1)N(Cc1cccs1)C(C)=O` (stereo not given), the inhibition was 5.08% (inactive).
Regarding `COc1ccccc1NC(=O)C1(C)Cc2ccccc2C(=O)O1` (stereo not given), the inhibition is 0.67% (inactive).
The same measure, in the same setting: to `COC(=O)c1sc(NC(=O)COc2ccccc2OC)nc1C` belongs -4% (inactive); to `O=C(Nc1ccc2c(c1)OCCO2)NC1CCCCC1`, -1.13% (inactive); to `c1ccc2c(c1)nc(NCCN1CCOCC1)c1nncn12`, 2.5% (inactive).
Take `O=C(c1ccc(Br)cc1)N1CCN(S(=O)(=O)c2ccccc2)CC1`: the inhibition is 2.33% (inactive).
For the compound `C/C=C/Cn1c(SCCCc2ccccc2)nc2c1c(=O)[nH]c(=O)n2C`, the inhibition was 3.61% (inactive).
For `O=c1c2ccccc2nc(SCc2nc(-c3ccccc3)no2)n1-c1ccc(F)cc1`, the inhibition was 2.17% (inactive).
On to `Cn1c(=O)c2c(nc3sccn32)n(C)c1=O`, for which the inhibition is -4.1% (inactive).
`CCCCOc1ccc(-c2ncc(Cl)cn2)cc1`: the inhibition was 0.83% (inactive).
Take `CCOC(=O)c1ccc(N2Cc3cc(C)c(C)cc3C2)cc1O`: the inhibition was 10.3% (inactive).
For the compound `O=C(CSc1nc(-c2ccco2)cc(C(F)(F)F)n1)NCCCn1ccnc1`, the inhibition was -2.3% (inactive).
Turning to `COc1cccc(NC(=O)CSc2nnc(Cc3cccn3C)n2-c2ccc(F)cc2)c1`, the inhibition is -8% (inactive).
`CCOC(=O)c1ccc(-n2c(C)nc3c(cnn3-c3ccccc3C)c2=O)cc1`: the inhibition is -3.93% (inactive).
Regarding `CCOC(=O)C1=C(C)N(C)C(=O)NC1c1ccccc1OC` (stereo not given), the inhibition is 2.46% (inactive).
As to `Cc1ccc(CSc2nc3c(c(=O)[nH]2)CCC3)cc1`, the inhibition was 2.67% (inactive).
With `CCOC(=O)c1c(C)n(C)c2c(C)cc(O)c(OC(C)=O)c12`, the inhibition is 0.5% (inactive).
Same read-out and setting: to `Cc1ccccc1NC(=O)C1CCCN(S(=O)(=O)c2cnc[nH]2)C1` (stereo not given) belongs 3.33% (inactive).
For the compound `O=C(NCc1ccc(F)cc1)c1cc2ccccn2n1`, the inhibition is 4.5% (inactive).
Turning to `CCCNC(=O)C1CCN(S(=O)(=O)c2ccc3nc4c(c(C(=O)O)c3c2)CCCCC4)CC1`, the inhibition was 8.36% (inactive).
Turning to `COc1ccc2[nH]c(C)c(CCN3C(=O)OC(C)(C)C3(C)O)c2c1` (stereo not given), the inhibition was -6.67% (inactive).
The same measure, in the same setting: the value for `COc1ccc(N(CC(=O)Nc2ccc3c(c2)OCO3)S(=O)(=O)c2c(C)nn(C)c2C)cc1` was 1% (inactive); that for `Cc1onc(-c2ccccc2Cl)c1C(=O)Nc1cnn(Cc2ccccc2)c1` was 0.33% (inactive).
Same read-out and setting: the value for `CCOCCCNC(=O)CN1CCN(Cc2ccccc2C)C1=O` was -7.7% (inactive); that for `CCN1C(=O)c2cccc3c(NC(=O)c4ccc(S(=O)(=O)N(C)C)cc4)ccc1c23` was -7.17% (inactive); that for `O=C(Nc1cccc2ccccc12)c1ccc(Br)o1` was -0.17% (inactive).
With `c1ccc(-c2cn3cccnc3n2)cc1`, the inhibition is -0.73% (inactive).

The next experiment is described as follows: S. cerevisiae growth inhibition in permissive medium (OD615), pilot counter-assay for S. cerevisiae lifespan shortening project, permissive growth control (AID 705). As to conditions: OD615, 24 h, at 10 µM, active compounds read high. The essentials: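 Test system: Saccharomyces cerevisiae strain carrying genetically modified DeaD replicative-lifespan system; buffer or medium: SC raffinose/galactose permissive medium; dosing: one dose 10 µM, DMSO 0.25% final; times: 24 h exposure, 30 °C; measured by: OD at 615 nm; read-out basis: growth inhibition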
With `COc1cccc(C2=NOC(C(=O)N3CCN(c4ccccc4)CC3)C2)c1OC` (stereo not given), the growth inhibition was -7.02% (inactive).
The same measure, in the same setting: the value for `O=C(Nc1ccc2c(c1)OCO2)c1ccc(CN2CCOCC2)cc1` was -6.27% (inactive); that for `O=C(Cn1nc(Cc2ccncc2)c2ccccc2c1=O)N1CCc2ccccc2C1` was -1.69% (inactive).
As for `CCOCCCNC(=O)c1ccc2c(c1)N(Cc1ccccc1)C(=O)CS2=O` (stereo not given), the growth inhibition was -5.99% (inactive).
For the compound `CS(=O)(=O)Nc1ccccc1C(=O)O`, the growth inhibition is -7.19% (inactive).
As for `CCOC(=O)N1CCC(Nc2ncnc3c2cnn3-c2ccc(C)cc2C)CC1`, the growth inhibition is 5.81% (inactive).
For the compound `CC1(C)C(c2ccccc2)=NC(c2ccccc2)N1O` (stereo not given), the growth inhibition was -0.065% (inactive).
The same measure, in the same setting: the value for `O=C(CS(=O)(=O)Cc1ccccc1)Nc1nc2ccccc2s1` was -13.1% (inactive); that for `CCOC(=O)N1CCN(C(=O)COc2ccc(S(=O)(=O)NC(C)C)cc2)CC1` was -17.6% (inactive).
`COc1ccc(N2CCN(CCNC(=O)CCS(=O)(=O)c3cccc4nsnc34)CC2)cc1`: the growth inhibition is 0.45% (inactive).
Turning to `COc1cccc(C2CC(=O)Nc3c2c(=O)n(C)c(=O)n3C)c1OC` (stereo not given), the growth inhibition is -3.2% (inactive).
With `CCN1C(=O)c2ccccc2S(=O)c2ccc(C(=O)NC3CC3)cc21` (stereo not given), the growth inhibition is 4.88% (inactive).
For the compound `CCOC(=O)CCc1c(C)nc2cc(-c3ccc(F)cc3)[nH]n2c1=O`, the growth inhibition was -13.1% (inactive).
`CCC(C)(C(=O)NC1CCCC1)N(Cc1cccs1)C(C)=O` (stereo not given): the growth inhibition is -17.6% (inactive).
For the compound `COc1ccccc1NC(=O)C1(C)Cc2ccccc2C(=O)O1` (stereo not given), the growth inhibition was -6.73% (inactive).
With `COC(=O)c1sc(NC(=O)COc2ccccc2OC)nc1C`, the growth inhibition is -1.71% (inactive).
Regarding `O=C(Nc1ccc2c(c1)OCCO2)NC1CCCCC1`, the growth inhibition was -1.73% (inactive).
For the compound `c1ccc2c(c1)nc(NCCN1CCOCC1)c1nncn12`, the growth inhibition is -10.4% (inactive).
With `O=C(c1ccc(Br)cc1)N1CCN(S(=O)(=O)c2ccccc2)CC1`, the growth inhibition is 4.02% (inactive).
As to `C/C=C/Cn1c(SCCCc2ccccc2)nc2c1c(=O)[nH]c(=O)n2C`, the growth inhibition was -15.3% (inactive).
With `O=c1c2ccccc2nc(SCc2nc(-c3ccccc3)no2)n1-c1ccc(F)cc1`, the growth inhibition was 2.33% (inactive).
On the same count and under the same terms, the value for `Cn1c(=O)c2c(nc3sccn32)n(C)c1=O` was -7.3% (inactive); that for `CCCCOc1ccc(-c2ncc(Cl)cn2)cc1` was -14.9% (inactive).
For the compound `CCOC(=O)c1ccc(N2Cc3cc(C)c(C)cc3C2)cc1O`, the growth inhibition is -10.9% (inactive).
As for `O=C(CSc1nc(-c2ccco2)cc(C(F)(F)F)n1)NCCCn1ccnc1`, the growth inhibition is -8.51% (inactive).
On the same count and under the same terms, the value for `COc1cccc(NC(=O)CSc2nnc(Cc3cccn3C)n2-c2ccc(F)cc2)c1` was 0.385% (inactive); that for `CCOC(=O)c1ccc(-n2c(C)nc3c(cnn3-c3ccccc3C)c2=O)cc1` was 2.42% (inactive).
On the same count and under the same terms, the value for `CCOC(=O)C1=C(C)N(C)C(=O)NC1c1ccccc1OC` (stereo not given) was -4.28% (inactive).
For `Cc1ccc(CSc2nc3c(c(=O)[nH]2)CCC3)cc1`, the growth inhibition is -9.96% (inactive).
On to `CCOC(=O)c1c(C)n(C)c2c(C)cc(O)c(OC(C)=O)c12`, for which the growth inhibition is -11.9% (inactive).
Regarding `Cc1ccccc1NC(=O)C1CCCN(S(=O)(=O)c2cnc[nH]2)C1` (stereo not given), the growth inhibition was -1.35% (inactive).
Still for that read-out and setting: the value for `O=C(NCc1ccc(F)cc1)c1cc2ccccn2n1` was 1.54% (inactive); that for `CCCNC(=O)C1CCN(S(=O)(=O)c2ccc3nc4c(c(C(=O)O)c3c2)CCCCC4)CC1` was 2.08% (inactive); that for `COc1ccc2[nH]c(C)c(CCN3C(=O)OC(C)(C)C3(C)O)c2c1` (stereo not given) was 4.92% (inactive).
Regarding `COc1ccc(N(CC(=O)Nc2ccc3c(c2)OCO3)S(=O)(=O)c2c(C)nn(C)c2C)cc1`, the growth inhibition was -8.51% (inactive).
Take `Cc1onc(-c2ccccc2Cl)c1C(=O)Nc1cnn(Cc2ccccc2)c1`: the growth inhibition is -12.3% (inactive).
Same read-out and setting: to `CCOCCCNC(=O)CN1CCN(Cc2ccccc2C)C1=O` belongs -4.88% (inactive).
`CCN1C(=O)c2cccc3c(NC(=O)c4ccc(S(=O)(=O)N(C)C)cc4)ccc1c23`: the growth inhibition was -11.7% (inactive).
Consider `O=C(Nc1cccc2ccccc12)c1ccc(Br)o1`, for which the growth inhibition was -10% (inactive).
For `c1ccc(-c2cn3cccnc3n2)cc1`, the growth inhibition is -10.6% (inactive).

As a reminder, the inhibition is the drop in the measured response relative to a control, in per cent.

Values taken from PubChem BioAssay.
